Measured values taken from paper PMC9669183 (British journal of pharmacology, 2022).
Where “and” joins values, the source holds several entries; their conditions need not be identical. Equal entries are not always repeated. Where two headings read alike, the source gives them in different places.

Columns and labels:
α1β2γ2L GABAAR [1] = molecular target: T1, α1β2γ2L GABAAR (Rattus norvegicus, UniProt P18508+P62813+P63138, INS375LLRMFSFK); assay: Drug combination; format: cell-based
α1β2γ2L GABAAR [2] = molecular target: T1, α1β2γ2L GABAAR; assay: Modulation of steady-state response to saturating GABA, Xenopus oocytes; format: cell-based; details: 50 μM α7-PAM; 1 mM GABA
α1β2γ2L GABAAR [3] = molecular target: T1, α1β2γ2L GABAAR; format: cell-based; details: for potentiation of the response to low GABA (% of control): 50 μM α7-PAM, 2-5 μM GABA (PA<0.10), 100% = no effect, mean±SEM; for free energy change (ΔG) towards stabilizing the active state: co-agonist concerted transition model
α1β2γ2L GABAAR [4] = molecular target: T1, α1β2γ2L GABAAR; assay: Direct activation, two-electrode voltage clamp in Xenopus oocytes; format: cell-based; details: 50 μM α7-PAM; n=5 oocytes/drug; mean±SEM
α1β3γ2L GABAAR [5] = molecular target: T2, α1β3γ2L GABAAR (Homo sapiens, UniProt P14867+P18507+P28472); format: binding; details: for direct effect on fluorescence from α1β3γ2L-bound Gzn-OG (orthosteric site): 3-100 μM α7-PAM, no GABA
α1β2γ2L GABAAR [6] = molecular target: T1, α1β2γ2L GABAAR; assay: Potentiation of receptors activated by allosteric agonists; format: cell-based
[7] = test system: binary αβ GABAA receptors (α1β2, α1β3); assay: Potentiation of binary αβ receptors compared with ternary αβγ, oocytes; format: cell-based
α4β2 nicotinic receptor = details: at high μM concentrations; ref Arias et al., 2011; Timmermann et al., 2007; cited from earlier work
α1(Q241L)β2γ2L GABAAR = α1(Q241L)β2γ2L GABAAR (Rattus norvegicus, UniProt P18508+P62813+P63138, INS375LLRMFSFK/Q268L); assay: Potentiation of low GABA response, mutant receptor in oocytes; format: cell-based; details: 50 μM; low GABA PA<0.10; mean±SEM
α1β2γ2L(I242C) GABAAR = α1β2γ2L(I242C) GABAAR (Rattus norvegicus, UniProt P18508+P62813+P63138, I280C/INS375LLRMFSFK); assay: as above; format: cell-based; details: 50 μM; low GABA PA<0.10; mean±SEM
α1β2(M286W)γ2L GABAAR = α1β2(M286W)γ2L GABAAR (Rattus norvegicus, UniProt P18508+P62813+P63138, INS375LLRMFSFK/M310W); assay: as above; format: cell-based; details: 50 μM; low GABA PA<0.10; mean±SEM
α1β3(M227C)γ2L GABAAR = α1β3(M227C)γ2L GABAAR (Homo sapiens, UniProt P14867+P18507+P28472, M252C); assay: as above; format: cell-based; details: 50 μM; low GABA PA<0.10; mean±SEM
α1β3(L231C)γ2L GABAAR = α1β3(L231C)γ2L GABAAR (Homo sapiens, UniProt P14867+P18507+P28472, L256C); assay: as above; format: cell-based; details: 50 μM; low GABA PA<0.10; mean±SEM
α1(M236C)β2γ2L GABAAR = α1(M236C)β2γ2L GABAAR (Rattus norvegicus, UniProt P18508+P62813+P63138, INS375LLRMFSFK/M262C); assay: as above; format: cell-based; details: 50 μM; low GABA PA<0.10; mean±SEM
α1β2γ2L(L246C) GABAAR = α1β2γ2L(L246C) GABAAR (Rattus norvegicus, UniProt P18508+P62813+P63138, INS375LLRMFSFK/L284C); assay: as above; format: cell-based; details: 50 μM; low GABA PA<0.10; mean±SEM
α4β2δ GABAA receptor = α4β2δ GABAA receptor (Homo sapiens, UniProt O14764+P47870+P48169); assay: Effect on α4β2δ receptor during long drug applications, oocytes; format: cell-based
Chain of α4β2δ GABAA receptor (P48169 36-554): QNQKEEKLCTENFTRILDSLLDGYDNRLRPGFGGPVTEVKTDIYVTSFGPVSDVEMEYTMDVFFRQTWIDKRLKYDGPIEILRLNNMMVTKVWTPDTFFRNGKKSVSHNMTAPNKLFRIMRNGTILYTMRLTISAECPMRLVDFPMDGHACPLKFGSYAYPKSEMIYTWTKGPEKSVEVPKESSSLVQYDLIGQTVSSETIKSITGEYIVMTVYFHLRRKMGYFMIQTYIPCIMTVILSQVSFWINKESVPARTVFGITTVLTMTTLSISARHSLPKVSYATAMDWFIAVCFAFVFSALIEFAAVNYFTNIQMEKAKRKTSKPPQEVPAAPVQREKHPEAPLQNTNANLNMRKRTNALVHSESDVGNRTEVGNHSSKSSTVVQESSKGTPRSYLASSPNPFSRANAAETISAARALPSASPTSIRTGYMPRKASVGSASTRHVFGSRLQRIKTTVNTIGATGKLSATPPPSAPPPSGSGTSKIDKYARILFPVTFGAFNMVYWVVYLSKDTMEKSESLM
Chain of α4β2δ GABAA receptor (P47870 25-512 limits assumed): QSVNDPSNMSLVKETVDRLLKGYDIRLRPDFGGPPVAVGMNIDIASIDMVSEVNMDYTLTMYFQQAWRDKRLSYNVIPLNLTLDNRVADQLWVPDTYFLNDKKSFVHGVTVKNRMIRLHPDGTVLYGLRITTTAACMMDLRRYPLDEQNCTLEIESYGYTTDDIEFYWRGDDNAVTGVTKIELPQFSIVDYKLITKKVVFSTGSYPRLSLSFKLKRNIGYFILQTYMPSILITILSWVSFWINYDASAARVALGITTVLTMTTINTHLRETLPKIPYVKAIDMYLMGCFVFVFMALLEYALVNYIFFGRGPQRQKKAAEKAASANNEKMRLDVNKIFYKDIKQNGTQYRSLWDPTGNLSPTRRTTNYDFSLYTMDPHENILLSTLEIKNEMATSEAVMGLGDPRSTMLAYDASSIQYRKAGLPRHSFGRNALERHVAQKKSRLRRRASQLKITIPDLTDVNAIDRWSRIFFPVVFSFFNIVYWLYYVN
Chain of α4β2δ GABAA receptor (O14764 25-452): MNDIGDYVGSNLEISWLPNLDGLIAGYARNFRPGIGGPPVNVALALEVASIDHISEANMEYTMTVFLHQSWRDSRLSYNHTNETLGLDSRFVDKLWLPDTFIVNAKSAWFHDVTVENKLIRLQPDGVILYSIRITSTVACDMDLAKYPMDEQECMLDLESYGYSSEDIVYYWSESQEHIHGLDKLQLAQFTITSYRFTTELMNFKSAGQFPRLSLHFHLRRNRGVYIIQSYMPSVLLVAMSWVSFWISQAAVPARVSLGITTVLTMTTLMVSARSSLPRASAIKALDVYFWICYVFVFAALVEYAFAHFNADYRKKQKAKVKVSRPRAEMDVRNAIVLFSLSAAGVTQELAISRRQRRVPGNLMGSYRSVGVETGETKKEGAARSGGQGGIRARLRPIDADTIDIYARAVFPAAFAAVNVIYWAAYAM
Summary of the method: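 Human α4β2δ GABAA receptors were expressed in Xenopus laevis oocytes by injecting 3.5-6 ng total cRNA per oocyte. Oocytes were held 1-2 days in ND96 (pH 7.4) with Na pyruvate and antibiotics. Currents were recorded by two-electrode voltage clamp.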

α3β4 nicotinic receptor = details: at high μM concentrations; ref Arias et al., 2011; Timmermann et al., 2007; cited from earlier work
α1β2γ2L(S280C) GABAAR = α1β2γ2L(S280C) GABAAR (Rattus norvegicus, UniProt P18508+P62813+P63138, INS375LLRMFSFK/S318C); assay: Potentiation of low GABA response, mutant receptor in oocytes; format: cell-based; details: 50 μM; low GABA PA<0.10; mean±SEM
α1β2(N265M)γ2L GABAAR = α1β2(N265M)γ2L GABAAR (Rattus norvegicus, UniProt P18508+P62813+P63138, INS375LLRMFSFK/N289M); assay: as above; format: cell-based; details: 50 μM; low GABA PA<0.10; mean±SEM
α1(A291W)β2γ2L GABAAR = α1(A291W)β2γ2L GABAAR (Rattus norvegicus, UniProt P18508+P62813+P63138, A317W/INS375LLRMFSFK); assay: as above; format: cell-based; details: 50 μM; low GABA PA<0.10; mean±SEM
α1(L232C)β2γ2L GABAAR = α1(L232C)β2γ2L GABAAR (Rattus norvegicus, UniProt P18508+P62813+P63138, INS375LLRMFSFK/L258C); assay: as above; format: cell-based; details: 50 μM; low GABA PA<0.10; mean±SEM
α1β3γ2L GABAAR [8] = molecular target: T2, α1β3γ2L GABAAR; assay: Potentiation of low GABA response, oocytes; format: cell-based; details: 50 μM; low GABA PA<0.10; mean±SEM
[9] = c 0.804, KR,PNU-120596 constrained to 10 μM
[10] = c 0.804, KR,PNU-120596 constrained to 50 μM
[11] = c 0.804, KR,PNU-120596 constrained to 100 μM

## COc1cc(OC)c(NC(=O)Nc2cc(C)on2)cc1Cl [PNU-120596, N-(5-Cl-2,4-dimethoxyphenyl)-N’-(5-methyl-3-isoxazolyl)-urea]
α1β2γ2L GABAAR [1]; 0.1-0.5 μM GABA+10 μM NS-1738+50 μM PNU-120596, 5 oocytes
  PA of response to low GABA+NS-1738 with PNU-120596 coapplied: 0.074±0.024
α1β2γ2L GABAAR [1]; [9]
  predicted PA for GABA+NS-1738+PNU-120596, distinct site model: 0.114
  predicted PA for GABA+NS-1738+PNU-120596, same site model: 0.047
α1β2γ2L GABAAR [1]; [10]
  predicted PA for GABA+NS-1738+PNU-120596, distinct site model: 0.103
  predicted PA for GABA+NS-1738+PNU-120596, same site model: 0.065
α1β2γ2L GABAAR [1]; [11]
  predicted PA for GABA+NS-1738+PNU-120596, distinct site model: 0.097
  predicted PA for GABA+NS-1738+PNU-120596, same site model: 0.073
α1β2γ2L GABAAR [2]
  steady-state response to saturating GABA in presence of α7-PAM (% of control): 90±2 % of control
α1β2γ2L GABAAR [3]
  potentiation of the response to low GABA (% of control): 133±11 % of control
  free energy change (ΔG) towards stabilizing the active state: -0.26 ± 0.04 kcal/mol and -0.26 kcal/mol
α1β2γ2L GABAAR [3]; coapplied with low GABA (PA=0.05-0.13)
  potentiation EC50 (Hill equation): the fits did not converge
α1β2γ2L GABAAR [4]
  direct activation: response as % of the peak response to 1 mM GABA+50 μM propofol: 0.38±0.09%
α1β3γ2L GABAAR [5]; 3-10 μM α7-PAM
  shift in GABA F/Fo curves: Leftward shift
α1β3γ2L GABAAR [5]
  direct effect on fluorescence from α1β3γ2L-bound Gzn-OG (orthosteric site): do not modify fluorescence

## CC(C)c1cccc(C(C)C)c1O [propofol]
α1β2γ2L GABAAR [6]; 10 μM propofol
  PA of currents elicited by propofol alone: 0.06-0.07

## O=C(Nc1cc(Cl)ccc1O)Nc1cc(C(F)(F)F)ccc1Cl [NS-1738, N-(5-Cl-2-hydroxyphenyl)-N’-[2-Cl-5-(trifluoromethyl)phenyl]-urea]
[7]
  magnitude of potentiation in binary αβ vs ternary αβγ receptors: similar
α1β2γ2L GABAAR [1]; 0.5 μM GABA+20 μM NS-1738
  PA of response to GABA+NS-1738: 0.153±0.043
α1β2γ2L GABAAR [1]; 50 μM α7-PAM, R(+)-etomidate
  observed PA in the presence of R(+)-etomidate+α7-PAM: 0.068±0.022
  predicted PA for R(+)-etomidate+α7-PAM, distinct site model: 0.253±0.055
  predicted PA for R(+)-etomidate+α7-PAM, same site model: 0.007±0.002
α1β2γ2L GABAAR [1]; 0.1-0.5 μM GABA+10 μM NS-1738, 5 oocytes
  PA of response to low GABA+NS-1738: 0.084±0.028
α1β2γ2L GABAAR [6]; 50 μM α7-PAM, 10 μM propofol
  potentiation of currents elicited by propofol (% of control): 145±11 % of control
α1β2γ2L GABAAR [6]; 50 μM α7-PAM, 1 mM phenobarbital, n=5
  potentiation of the response to phenobarbital (% of control): 431±52 % of control
α1β2γ2L GABAAR [6]; 50 μM α7-PAM, 2-4 μM R(+)-etomidate
  potentiation of the peak response to R(+)-etomidate (% of control): 125±8 % of control
α1β2γ2L GABAAR [2]
  steady-state response to saturating GABA in presence of α7-PAM (% of control): 44±8 % of control
α4β2 nicotinic receptor
  effect on the heteromeric α4β2 nicotinic receptor: inhibit
α1(Q241L)β2γ2L GABAAR
  Potentiation (% of control), α1(Q241L)β2γ2L: 491 ± 45% of control
α1β2γ2L(I242C) GABAAR
  Potentiation (% of control), α1β2γ2L(I242C): 376 ±35% of control
α1β2(M286W)γ2L GABAAR
  Potentiation (% of control), α1β2(M286W)γ2L: 613 ±91% % of control
α1β3(M227C)γ2L GABAAR
  Potentiation (% of control), α1β3(M227C)γ2L: 322 ± 40% of control
α1β3(L231C)γ2L GABAAR
  Potentiation (% of control), α1β3(L231C)γ2L: 217 ± 36% of control
α1(M236C)β2γ2L GABAAR
  Potentiation (% of control), α1(M236C)β2γ2L: 181 ± 15% % of control
α1β2γ2L GABAAR [3]
  potentiation of the response to low GABA (% of control): 383±38 % of control
  free energy change (ΔG) towards stabilizing the active state: -1.29 kcal/mol
α1β2γ2L(L246C) GABAAR
  Potentiation (% of control), α1β2γ2L(L246C): 262 ± 25% of control
α4β2δ GABAA receptor
  effect on the α4β2δ receptor: inhibited
α3β4 nicotinic receptor
  effect on the heteromeric α3β4 nicotinic receptor: inhibit
α1β2γ2L(S280C) GABAAR
  Potentiation (% of control), α1β2γ2L(S280C): 344 ± 60% of control
α1β2(N265M)γ2L GABAAR
  Potentiation (% of control), α1β2(N265M)γ2L: 426 ± 61% of control
α1(A291W)β2γ2L GABAAR
  Potentiation (% of control), α1(A291W)β2γ2L: 199 ± 22% % of control
α1(L232C)β2γ2L GABAAR
  Potentiation (% of control), α1(L232C)β2γ2L: 357 ± 55% of control
α1β2γ2L GABAAR [4]
  direct activation: response as % of the peak response to 1 mM GABA+50 μM propofol: 0.86±0.51%
α1β3γ2L GABAAR [5]; 100 μM α7-PAM
  decrease in GABA Ki between 0 (control) and 100 μM α7-PAM: 25 fold
α1β3γ2L GABAAR [5]
  direct effect on fluorescence from α1β3γ2L-bound Gzn-OG (orthosteric site): do not modify fluorescence
α1β3γ2L GABAAR [8]
  Potentiation (% of control), α1β3γ2L: 301 ± 12% of control

## CCOC(=O)c1cncn1[C@H](C)c1ccccc1 [R(+)-etomidate, R-1-(1-ethylphenyl)imidazole-5-ethyl ester]
α1β2γ2L GABAAR [6]; 2-4 μM R(+)-etomidate
  PA of response to R(+)-etomidate alone: 0.053±0.015 and 0.041±0.013

## NCCCC(=O)O [GABA, γ-aminobutyric acid]
α1β2γ2L GABAAR [1]; 0.5 μM GABA, n=5
  PA of response to GABA alone: 0.039±0.013
α1β2γ2L GABAAR [3]; 2-5 μM GABA (EC6-7)
  PA of response to GABA alone: 0.05-0.06
